Assay results from ChEMBL document CHEMBL3108759, “Scaffold ranking and positional scanning utilized in the discovery of nAChR-selective compounds suitable for optimization studies” (J Med Chem, 2013).

Legend:
[1] = biological target: Neuronal acetylcholine receptor; alpha3/beta4 (Rattus norvegicus, UniProt P04757+P12392); assay: Displacement of [3H]epibatidine from rat alpha3beta4 nAChR transfected in HEK293 cells after 2 hrs by beta-plate counting analysis; assay type: cell-based
Method in brief: (§1)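 Cell lines KXα3β4R2 and KXα4β2R2 (rat receptors) were used. Membranes were prepared by homogenizing cells in 50 mM Tris pH 7.4 and centrifuging twice at 20000g. They were incubated 2 h at room temperature with 0.3 nM [3H]epibatidine plus test sample, then filtered on PEI-soaked glass fiber and counted. Nonspecific binding was defined by 1 µM AT-1001 or 0.1 µM epibatidine. Ki was obtained by Cheng–Prusoff; runs were in triplicate, at least twice.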

[2] = biological target: T1, Neuronal acetylcholine receptor; alpha4/beta2 (Rattus norvegicus, UniProt P09483+P12390); assay: Displacement of [3H]epibatidine from rat alpha4beta2 nAChR transfected in HEK293 cells after 2 hrs by beta-plate counting analysis; assay type: cell-based; method in brief: as §1
T1 sequence (P09483 whole entry): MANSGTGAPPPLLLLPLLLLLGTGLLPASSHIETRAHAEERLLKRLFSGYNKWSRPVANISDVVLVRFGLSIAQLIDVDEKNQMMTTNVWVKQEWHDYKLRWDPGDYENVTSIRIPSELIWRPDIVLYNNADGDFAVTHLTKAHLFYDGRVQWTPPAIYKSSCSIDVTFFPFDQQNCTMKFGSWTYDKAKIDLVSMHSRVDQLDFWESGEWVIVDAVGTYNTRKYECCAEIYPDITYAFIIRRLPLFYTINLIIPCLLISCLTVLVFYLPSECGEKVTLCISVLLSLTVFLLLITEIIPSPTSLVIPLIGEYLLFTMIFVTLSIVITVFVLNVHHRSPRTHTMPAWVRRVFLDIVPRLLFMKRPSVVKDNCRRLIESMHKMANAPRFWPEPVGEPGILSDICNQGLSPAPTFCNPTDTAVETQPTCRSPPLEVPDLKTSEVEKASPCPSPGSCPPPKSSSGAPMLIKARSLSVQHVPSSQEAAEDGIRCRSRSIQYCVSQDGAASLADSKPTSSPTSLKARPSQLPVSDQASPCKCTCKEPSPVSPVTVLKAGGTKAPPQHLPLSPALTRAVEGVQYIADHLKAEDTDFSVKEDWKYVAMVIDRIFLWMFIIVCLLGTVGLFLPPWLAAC
T1 sequence (P12390 whole entry): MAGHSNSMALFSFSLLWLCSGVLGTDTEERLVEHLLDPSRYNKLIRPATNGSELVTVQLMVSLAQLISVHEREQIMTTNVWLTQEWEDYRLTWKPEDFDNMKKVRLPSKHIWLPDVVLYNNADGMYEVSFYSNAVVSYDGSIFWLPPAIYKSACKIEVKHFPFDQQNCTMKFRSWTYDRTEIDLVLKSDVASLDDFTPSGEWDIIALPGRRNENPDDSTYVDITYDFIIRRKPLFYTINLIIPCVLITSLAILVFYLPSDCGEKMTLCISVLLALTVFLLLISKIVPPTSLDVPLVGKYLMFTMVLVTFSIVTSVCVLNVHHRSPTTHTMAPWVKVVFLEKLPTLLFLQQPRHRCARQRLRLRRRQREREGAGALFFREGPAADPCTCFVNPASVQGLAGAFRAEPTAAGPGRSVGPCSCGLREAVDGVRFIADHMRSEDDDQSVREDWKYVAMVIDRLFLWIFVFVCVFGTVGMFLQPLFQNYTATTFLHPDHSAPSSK

HEK293 = assay: Selectivity ratio for rat alpha3beta4 nAChR transfected in HEK293 cells to rat alpha4beta2 nAChR transfected in HEK293 cells; assay type: cell-based
Rattus norvegicus = species on record: Rattus norvegicus; assay: Selectivity ratio of Ki for rat alpha3beta4 nAChR to Ki for rat alpha4beta2 nAChR
Method in brief: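 Selectivity was calculated from [3H]epibatidine-binding Ki values as (Ki α3β4 − Ki α4β2)/Ki α4β2.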

[3] = biological target: T1, Neuronal acetylcholine receptor; alpha4/beta2; assay: Antagonist activity at rat alpha4beta2 nAChR transfected in HEK293 cells after 10 mins by fluorescence assay in presence of nicotine; assay type: cell-based
Method in brief: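 Transfected HEK cells were seeded at 4000/well the day before and loaded with blue membrane-potential dye in HBSS/20 mM HEPES pH 7.4 at 37 °C for 20 min. […] Fluorescence (ex 530, em 550–580) was recorded every 3 s for 120 s on a FlexStation.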

Chain of Neuronal acetylcholine receptor; alpha3/beta4 (P04757 whole entry): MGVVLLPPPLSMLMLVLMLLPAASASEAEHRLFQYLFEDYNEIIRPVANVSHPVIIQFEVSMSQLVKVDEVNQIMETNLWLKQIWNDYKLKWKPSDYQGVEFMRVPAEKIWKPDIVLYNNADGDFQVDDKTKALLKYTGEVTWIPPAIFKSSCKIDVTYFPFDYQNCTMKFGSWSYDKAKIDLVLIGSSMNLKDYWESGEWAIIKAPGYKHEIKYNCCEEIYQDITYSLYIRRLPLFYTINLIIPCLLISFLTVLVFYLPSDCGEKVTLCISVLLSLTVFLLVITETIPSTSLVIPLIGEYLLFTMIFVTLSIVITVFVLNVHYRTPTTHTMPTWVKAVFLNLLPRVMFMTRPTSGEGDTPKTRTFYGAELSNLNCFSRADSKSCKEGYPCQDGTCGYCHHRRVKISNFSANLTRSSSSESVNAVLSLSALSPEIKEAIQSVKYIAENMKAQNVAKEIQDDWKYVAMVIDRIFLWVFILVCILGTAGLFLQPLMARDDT
Chain of Neuronal acetylcholine receptor; alpha3/beta4 (P12392 whole entry): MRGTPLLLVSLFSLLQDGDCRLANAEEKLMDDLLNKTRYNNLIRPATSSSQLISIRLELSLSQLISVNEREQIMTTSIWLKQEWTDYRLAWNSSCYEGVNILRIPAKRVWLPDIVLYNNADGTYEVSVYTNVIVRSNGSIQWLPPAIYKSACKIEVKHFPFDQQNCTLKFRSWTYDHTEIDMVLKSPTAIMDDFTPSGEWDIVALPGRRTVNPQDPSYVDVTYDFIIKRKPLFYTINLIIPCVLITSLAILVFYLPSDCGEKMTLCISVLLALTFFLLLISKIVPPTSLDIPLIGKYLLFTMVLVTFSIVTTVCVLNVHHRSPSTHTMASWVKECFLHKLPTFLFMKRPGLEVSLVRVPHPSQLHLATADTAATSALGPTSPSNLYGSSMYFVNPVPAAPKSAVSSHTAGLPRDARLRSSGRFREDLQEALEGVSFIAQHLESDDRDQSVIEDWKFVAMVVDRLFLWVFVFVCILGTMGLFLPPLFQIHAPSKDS

N=C1N(CCCC[C@H]2CN=C(N)N2CCc2ccc(Cl)c(Cl)c2)C[C@@H](Cc2ccc3ccccc3c2)N1CCc1cccc(Br)c1
Ki [1]: 3 µM
Ki [2]: 1.9 µM

CC(C)CCCN1C(=N)NC[C@@H]1CCCCN1C[C@@H](CC2CCCCC2)N(CC2CCC(C(C)(C)C)CC2)C1=N (some centres not stated)
Selectivity ratio (HEK293): 21.2

CC(C)CCCN1C(N)=NC[C@@H]1CCCCN1C[C@@H](CC2CCCCC2)N(CCc2cccc(Br)c2)C1=N
Ki [1]: 37.3 µM
Ki [2]: 3.3 µM

N=C1N(CCCC[C@H]2CN=C(N)N2CCc2cccc(F)c2)C[C@@H](Cc2ccccc2)N1CCc1cccc(Br)c1
Ki [1]: 20.4 µM
Ki [2]: 1.8 µM

CC(C)CCCN1C(=N)NC[C@@H]1CCCCN1C[C@@H](Cc2ccccc2)N(CC2CCC(C(C)(C)C)CC2)C1=N (some centres not stated)
Selectivity ratio (HEK293): 28.5

N=C1N(CCCC[C@H]2CN=C(N)N2CCc2ccc(Cl)c(Cl)c2)C[C@H](Cc2ccc3ccccc3c2)N1CCc1ccc(Br)cc1
Ki [1]: 2.7 µM
Ki [2]: 3.1 µM

CC(C)(C)C1CCC(CN2CCN(CCCC[C@H]3CNC(=N)N3CCc3cccnc3)C2=N)CC1 (some centres not stated)
Ratio Ki (Rattus norvegicus): 64

CC(C)(C)C1CCC(CN2C(=N)N(CCCC[C@@H]3CNC(=N)N3CCc3cccnc3)C[C@H]2CC2CCCCC2)CC1 (some centres not stated)
Ki [1]: 33.4 µM
Ki [2]: 0.257 µM
Ratio Ki (Rattus norvegicus): 130
IC50 [3]: 1.69 µM

CC(C)(C)C1CCC(CN2C(=N)N(CCCC[C@@H]3CNC(=N)N3CCc3cccnc3)C[C@H]2Cc2ccccc2)CC1 (some centres not stated)
Ki [1]: 63.3 µM
Ki [2]: 0.307 µM
Ratio Ki (Rattus norvegicus): 206
IC50 [3]: 3.02 µM

CO[C@H]1CC=C2CCN3CCC4=C(CC(=O)OC4)[C@]23C1
Ki [1]: > 10 µM
Ki [2]: 0.485 µM
IC50 [3]: 0.624 µM

CC(C)(C)C1CCC(CN2C(=N)N(CCCC[C@H]3CNC(=N)N3CCc3cccnc3)C[C@@H]2CC2CCCCC2)CC1 (some centres not stated)
Ratio Ki (Rattus norvegicus): 128

N=C1N(CCCC[C@H]2CN=C(N)N2CCc2ccc(Cl)c(Cl)c2)C[C@@H](Cc2ccc3ccccc3c2)N1CCc1ccc(Br)cc1
Ki [1]: 4 µM
Ki [2]: 2.5 µM

N=C1N(CCCC[C@H]2CN=C(N)N2CCc2ccc(Cl)c(Cl)c2)C[C@H](Cc2ccc3ccccc3c2)N1CCc1cccc(Br)c1
Ki [1]: 76 µM
Ki [2]: 43.4 µM

CCCCCCCN1C(N)=NC[C@@H]1CCCCN1C[C@@H](CC2CCCCC2)N(CC2CCC(C(C)(C)C)CC2)C1=N (some centres not stated)
Ki [1]: 55.1 µM
Ki [2]: 3.9 µM

CC(C)(C)C1CCC(CN2C(=N)N(CCCC[C@H]3CN=C(N)N3CCc3cccnc3)C[C@@H]2CC2CCCCC2)CC1 (some centres not stated)
Ki [1]: 78.1 µM
Ki [2]: 0.611 µM
IC50 [3]: 3.4 µM

CCCCCCCN1C(N)=NC[C@@H]1CCCCN1C[C@@H](CC2CCCCC2)N(CCc2cccc(Br)c2)C1=N
Ki [1]: 23.4 µM
Ki [2]: 2.8 µM

CCCCCCCN1C(=N)NC[C@@H]1CCCCN1C[C@@H](CC2CCCCC2)N(CC2CCC(C(C)(C)C)CC2)C1=N (some centres not stated)
Selectivity ratio (HEK293): 13.2

N=C1NC[C@H](CCCCN2C[C@@H](Cc3ccccc3)N(CCc3cccc(Br)c3)C2=N)N1CCc1cccc(F)c1
Selectivity ratio (HEK293): 10.1

CCCCCCCN1C(=N)NC[C@@H]1CCCCN1C[C@@H](Cc2ccccc2)N(CCc2cccc(Br)c2)C1=N
Ki [1]: 14.4 µM
Ki [2]: 2.5 µM
Selectivity ratio (HEK293): 4.8

CC(C)(C)C1CCC(CN2C(=N)N(CCCC[C@H]3CNC(=N)N3CCc3cccc(F)c3)C[C@H]2Cc2ccccc2)CC1 (some centres not stated)
Ki [1]: 61.7 µM
Ki [2]: 1.59 µM
Ratio Ki (Rattus norvegicus): 39
IC50 [3]: 26.3 µM
Selectivity ratio (HEK293): 19

N=C1NC[C@H](CCCCN2C[C@@H](Cc3ccc4ccccc4c3)N(CCc3cccc(Br)c3)C2=N)N1CCc1ccc(Cl)c(Cl)c1
Selectivity ratio (HEK293): 0.6

N=C1N(CCCC[C@H]2CN=C(N)N2CCc2ccc(Cl)c(Cl)c2)C[C@H](Cc2ccc3ccccc3c2)N1CCc1ccc(Cl)c(Cl)c1
Ki [1]: 100 µM
Ki [2]: 183 µM
